Series [1] can be described thus: Induction of glucose consumption in mouse C2C12 cells at 10 uM measured after 12 hrs by glucose oxidase method (reference value: 100 %). Type of series: functional. The gist of the method: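 Differentiated C2C12 myotubes were switched to DMEM containing 2.75 g/L glucose and treated for 12 h at 37 °C, with cell-free blank wells as reference. Glucose left in the medium was measured by the GOD-POD method at 570 nm. Consumption was derived by subtraction and expressed as percentage of the DMSO group.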

Series [2] can be described thus: Inhibition of mitochondrial complex 1 in human HepG2 cells assessed as increase in ADP/ATP ratio at 0.5 uM. Type of series: cell-based. Conditions: hepg2, 0.5 µM. The gist of the method: (§1)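 HepG2 cells treated with 10 μM or 0.5 μM compound, or DMSO. Cellular ADP:ATP and AMP:ATP ratios were measured. Three replicates, given as mean ± SD and compared by Student's t test.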

A short description of series [3]: Inhibition of mitochondrial complex 1 in human HepG2 cells assessed as increase in AMP/ATP ratio at 0.5 uM. Type of series: cell-based. The settings on record: hepg2, 0.5 µM. The gist of the method: as §1
The subject of the next series is C2C12. Briefly: Activation of AMPK in mouse C2C12 cells assessed as increase in AMPK phosphorylation at Thr172 residue at 10 uM measured after 2 hrs by Western blot analysis. Type of series: cell-based. The settings on record: filed as activator. The gist of the method:
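C2C12 myoblasts differentiated in DMEM with 2% horse serum for 5-7 days until myotubes formed. Treated for 2 h, either at 10 μM or across a concentration range, or at 10 μM over a time course. RIPA lysates (~30 µg protein) blotted for p-AMPK/AMPK and p-ACC/ACC, detected by ECL. The p-AMPK/AMPK ratio is expressed as fold of the DMSO vehicle.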

For series [4], the system named is Mus musculus. The series can be described thus: Activation of AMPK in normal lean C57BL/6 mouse assessed as increase in phosphorylated ACC level in skeletal muscle at 100 mg/kg, ig administered for 4 weeks by Western blot analysis. Type of series: functional, organism-based. The settings on record: Skeletal muscle tissue. An outline of the steps:
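Male C57BL/6 mice, 9 weeks old, dosed intragastrically once daily for 4 weeks alongside vehicle controls. Heart and skeletal muscle were homogenized in RIPA buffer with protease/phosphatase inhibitors and centrifuged at 10,600 g for 20 min. About 30 µg protein was blotted for p-AMPK and p-ACC and detected by ECL.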
On the technique in general: A western blot detects proteins with antibodies after separation by electrophoresis.

For another series, the system named is A549. The series can be described thus: Activation of AMPK in human A549 cells harboring mutant LKB1. In kind it is cell-based. The settings on record: filed as activator.
The subject of series [5] is Mus musculus. The series can be described thus: Hypoglycemic activity in 6 hrs fasted normal lean C57BL/6 mouse assessed as improved glucose tolerance at 10 mg/kg, ig pretreated for 2 hrs followed by glucose challenge and measured up to 90 mins post glucose challenge starting from 120 mins prior to compound treatment by IPGTT. Type of series: functional, organism-based. The settings on record: time 210.0 min.

A short description of series [6]: Inhibition of bovine heart mitochondrial complex 1 at 5 to 20 uM measured every minute for 2 hrs by microplate reader based assay. Type of series: tissue-based, Bos taurus. The settings on record: cattle, dose 5-20 µM. An outline of the steps: (§2)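 Bovine heart mitochondria in detergent were captured on a complex I antibody-coated plate for 2 h at room temperature. Phospholipids were added, then complex I solution with compound, rotenone control or DMSO. NADH oxidation was followed as the fall in A340, read every minute for at least 2 h at 30 °C.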

Series [7] can be described thus: Metabolic stability in human liver microsomes assessed as compound remaining preincubated for 5 mins followed by NADPH addition and measured up to 45 mins by LC/MS analysis. In kind it is ADME, Microsome. The settings on record: time 50 min, read-out: Stabilty. An outline of the steps:
(§3)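 Compound was preincubated with mouse (ICR/CD-1) or human liver microsomes in potassium phosphate buffer at 37 °C for 5 min, then NADPH was added to start the reaction. Samples were quenched with acetonitrile containing tolbutamide internal standard at 0, 5, 15, 30 and 45 min. Parent compound measured by LC/MS; ketanserin served as control.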

A short description of series [8]: Metabolic stability in ICR/CD-1 mouse liver microsomes assessed as compound remaining preincubated for 5 mins followed by NADPH addition and measured up to 45 mins by LC/MS analysis. Type of series: ADME, Microsome. Conditions: time 50 min, read-out: Stabilty. An outline of the steps:
as §3

Series [9] is described as follows: Metabolic stability in ICR/CD-1 mouse liver microsomes assessed as half life preincubated for 5 mins followed by NADPH addition and measured up to 45 mins by LC/MS analysis. Conditions: time 50 min. In kind it is ADME, Microsome. The gist of the method: as §3
A general note: Liver microsomes are a subcellular fraction often used to study metabolism.

Series [10] is described as follows: Metabolic stability in human liver microsomes assessed as half life preincubated for 5 mins followed by NADPH addition and measured up to 45 mins by LC/MS analysis. Type of series: ADME, Microsome. Conditions: time 50 min. An outline of the steps: as §3
A short description of series [11]: Inhibition of bovine heart mitochondrial complex 1 at 10 uM measured every minute for 2 hrs by microplate reader based assay. Type of series: tissue-based, Bos taurus. The settings on record: cattle. The gist of the method:
as §2

The subject of series [12] is Mus musculus. Briefly: Hypoglycemic activity in 6 hrs fasted normal lean C57BL/6 mouse assessed as reduction in blood glucose level at 100 mg/kg, ig pretreated for 2 hrs followed by glucose challenge and measured up to 90 mins post glucose challenge starting from 120 mins prior to […] by IPGTT. In kind it is functional, organism-based. Conditions: time 210.0 min. The gist of the method: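 C57BL/6 mice (male, 8-10 weeks, n=6 per group) fasted 6 h, then given compound or vehicle intragastrically. Two hours later, 20% glucose was injected i.p. at 2 g/kg. Tail-vein glucose read by glucometer at -120, 0, 20, 40, 60 and 90 min, and net AUC calculated. Doses were 25, 50 and 100 mg/kg.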

The nature of series [13]: Metabolic stability in human liver microsomes assessed as intrinsic clearance preincubated for 5 mins followed by NADPH addition and measured up to 45 mins by LC/MS analysis. Type of series: ADME, Microsome. Conditions: time 50 min, read-out: CLH. An outline of the steps:
(§4)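 Compound and liver microsomes in preheated potassium phosphate buffer, held at 37 °C for 5 min. Reaction started with NADPH and stopped at 0, 5, 15, 30 and 45 min with acetonitrile containing tolbutamide internal standard. Samples centrifuged at 6000 rpm for 15 min, supernatant analysed by LC/MS. Ketanserin run as assay control. Performed by a contract lab.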

Series [14] can be described thus: Metabolic stability in ICR/CD-1 mouse liver microsomes assessed as intrinsic clearance preincubated for 5 mins followed by NADPH addition and measured up to 45 mins by LC/MS analysis. In kind it is ADME, Microsome. Conditions: time 50 min, read-out: CLH. An outline of the steps: as §4

Calls of active or inactive are those of the source.

For `CC(C)(Oc1ccc(Cl)cc1)C(=O)N1CCC(NC(=O)Nc2ccc(OC(F)(F)F)cc2)CC1`, the Activity in [1] is 104.2%.

For `COc1ccc(C(=O)C2CCN(C(=O)c3ccc(C(=O)NC4CCN(Cc5ccc(C#N)cc5)CC4)cn3)CC2)cc1`, the “inhibition (INH)” value in series [2] and in series [3] was “Active” in each case. In [1], `CC(C)(Oc1ccc(Cl)cc1)C(=O)N1CCC(NC(=O)Nc2ccc(C(=O)O)cc2)CC1` yielded an Activity of 117.7%. Consider `CC(C)(Oc1ccc(Cl)cc1)C(=O)N1CCC(NC(=O)Nc2ccc(Cl)cc2)CC1`, for which the outcome with C2C12 was Active. Also, the Activity in series [1] turned out to be 104.1%.

For `O[C@@H]1CO[C@H]2[C@@H]1OC[C@H]2Oc1nc2nc(-c3ccc(-c4ccccc4)cc3)c(Cl)cc2[nH]1`, the outcome in the series on C2C12, in the series with Mus musculus [4], with A549 and in the series with Mus musculus [5] was Active.

Regarding `CC(C)(Oc1ccc(Cl)cc1)C(=O)Nc1ccc(OCc2ccc(C(C)(C)C)cc2)cc1`, the Activity in series [1] is reported as 105.3%. Same read-out and setting: for `CC(C)(Oc1ccc(Cl)cc1)C(=O)N1CCC(NC(=O)Nc2ccc(Br)cc2)CC1` the value was 127.3%.

Take `COC(=O)c1ccc(COc2ccc(NC(=O)C(C)(C)Oc3ccc(Cl)cc3)cc2)cc1`: the Activity in series [1] amounted to 124.7%. As for `Cc1ccc(COc2ccc(NC(=O)C(C)(C)Oc3ccc(Cl)cc3)cc2)cc1`, the Activity in [1] is given as 102.2%. Same read-out and setting: under `CC(C)(Oc1ccc(Cl)cc1)C(=O)N1CCC(NC(=O)Nc2ccccc2C(F)(F)F)CC1` stands 116.1%.

`Cc1ccc(NC(=O)NC2CCN(C(=O)C(C)(C)Oc3ccc(Cl)cc3)CC2)cc1` yielded an Activity in series [1] of 93.7%. With `CC(C)(Oc1ccc(Cl)cc1)C(=O)N1CCC(NC(=O)Nc2ccc(C(F)(F)F)cc2)CC1`, in the series on C2C12, the result was Active. In addition, the Activity in series [1] came to 137.2%. Besides, in series [6], the “inhibition (INH)” value is on record as “Not Active”. `CC(C)(Oc1ccc(Cl)cc1)C(=O)Nc1ccc(OCc2ccc(Br)cc2)cc1` showed an Activity in series [1] of 112.7%. `COc1ccc(NC(=O)NC2CCN(C(=O)C(C)(C)Oc3ccc(Cl)cc3)CC2)cc1` came in with an Activity in [1] of 134.4%. For the molecule `CC(C)(Oc1ccc(Cl)cc1)C(=O)Nc1ccc(OCc2ccc(Cl)cc2)cc1`, the result in the series with C2C12 was Active. The molecule further registered an Activity in series [1] of 129%. On to `CCOC(=O)c1ccc(NC(=O)NC2CCN(C(=O)C(C)(C)Oc3ccc(Cl)cc3)CC2)cc1`, for which, in series [1], the Activity came to 126.1%. Consider `CC(C)(Oc1ccc(Cl)cc1)C(=O)N1CCC(NC(=O)Nc2ccc(F)cc2)CC1`, for which, in the series on C2C12, the result was Active. In series [1], this molecule had an Activity of 119.3%. Regarding `CC(C)(Oc1ccc(Cl)cc1)C(=O)Nc1ccc(OCc2ccc(S(C)(=O)=O)cc2)cc1`, the result in the series with C2C12 was Active. The Activity in series [1] was determined as 144.4%. Turning to `CC(C)(Oc1ccc(Cl)cc1)C(=O)Nc1ccc(OCc2ccc(C(F)(F)F)cc2)cc1`, the remaining at 0.75 h amounted to 93% in series [7] and 91% in [8]. The half-life in series [9] and in series [10] was above 120 min in each case. This molecule also showed an Activity in series [1] of 156.1%. Also, the “inhibition (INH)” value in series [6] is listed as “Active”. As for `O=C(COc1ccc(C(=O)c2ccccc2)cc1)NC1CCN(Cc2ccccc2)CC1`, the outcome in the series on C2C12 and in the series on Mus musculus [12] was Active. The “inhibition (INH)” value in [11] is on record as “Active”. This molecule also returned an Activity in series [1] of 132.4%.

For the molecule `CC(C)(Oc1ccc(Cl)cc1)C(=O)N1CCC(NC(=O)Nc2cccc(C(F)(F)F)c2)CC1`, the Activity in series [1] was 91%. On the same count and under the same terms, for `COc1ccc(COc2ccc(NC(=O)C(C)(C)Oc3ccc(Cl)cc3)cc2)cc1` the value was 134.7%.

With `CC(C)(Oc1ccc(Cl)cc1)C(=O)N1CCC(NC(=O)Nc2ccc([N+](=O)[O-])cc2)CC1`, in series [1], the Activity was found to be 115.4%. The molecule `CC(C)(Oc1ccc(Cl)cc1)C(=O)Nc1ccc(OCc2ccc(F)cc2)cc1` registered an Activity in [1] of 107.6%.

Consider `CC(C)(Oc1ccc(Cl)cc1)C(=O)N1CCC(NC(=O)Nc2ccc(F)c(Cl)c2)CC1`, for which the Activity in series [1] is 116.7%. `CC(C)(Oc1ccc(Cl)cc1)C(=O)N1CCC(NC(=O)Nc2ccc(C#N)cc2)CC1` had an Activity in series [1] of 116.2%. `CC(C)(Oc1ccc(Cl)cc1)C(=O)Nc1ccc(OCc2ccc(OC(F)(F)F)cc2)cc1`: the Activity in series [1] turned out to be 133.4%. On the same count and under the same terms, under `CC(C)(Oc1ccc(Cl)cc1)C(=O)N1CCC(NC(=O)Nc2ccccc2)CC1` stands 118%; under `CC(C)(Oc1ccc(Cl)cc1)C(=O)Nc1ccc(OCc2ccc(C(=O)O)cc2)cc1`, 116.5%.

Take `O=C(c1ccc(F)cc1)C1CCN(CCn2c(=O)[nH]c3ccccc3c2=O)CC1` [KETANSERIN]: the half-life amounted to 21 min in [9] and 25 min in series [10]. The CLint scaled in series [13] is 71 mL/min/kg; in series [14], 258 mL/min/kg.

Usually half-life stands for the time needed for the level to fall by half in the phase considered.
